Source: ChEMBL document CHEMBL1157556, “Synthesis and biological screening of a combinatorial library of beta-chlorovinyl chalcones as anticancer, anti-inflammatory and antimicrobial agents” (Bioorg Med Chem, 2010)
≈ marks a conversion by molar mass, not a printed value.

Key:
Escherichia coli [1] = assay: Antibacterial activity against Escherichia coli MTCC 1650 after 24 hrs; assay type: functional; settings: MTCC 1650, 24 h
In short: (§1)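 Agar well diffusion on Mueller Hinton agar seeded with 0.1 mL of a 10⁵ cfu/mL suspension in 0.85% saline. Compounds dissolved in DMSO, final concentrations 25–250 µg/mL, 0.1 mL loaded per 6 mm well. DMSO (1%) control; tetracycline (10 µg/mL) reference. Duplicate plates incubated 24 h at 37 °C. Inhibition zone read in mm. MIC taken as lowest concentration giving complete growth inhibition.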

Calu-1 = assay: Anticancer activity against human Calu1 cells at 10 uM after 48 hrs by propidium iodide fluorescence assay; assay type: functional
In short: (§2)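 Propidium iodide DNA-fluorescence assay. Seeding 3000–7500 cells/well, 24 h recovery at 37 °C in 5% CO₂. Compounds in 0.1% DMSO added to triplicate wells at 10 µM. Flavopiridol 700 nM and gemcitabine 500 nM as reference inhibitors. Plates frozen at −80 °C for 24 h, thawed to room temperature, fluorescence read at excitation 530 nm and emission 620 nm. Percent cytotoxicity calculated.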

THP-1 [2] = assay: Cytotoxicity against human THP1 cells assessed as CCK8 release at 10 uM after 24 hrs by ELISA; assay type: cell-based; settings: thp-1, 24 h
In short: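 Same THP-1 cytokine-assay cells, with compounds in 0.5% DMSO and LPS stimulation, were scored in parallel for cytotoxicity by CCK-8.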

Staphylococcus aureus [3] = assay: Antibacterial activity against Staphylococcus aureus MTCC 96 at 50 ug/ml after 24 hrs agar diffusion method; assay type: functional; settings: MTCC 96, 24 h, read-out: IZ; in short: as §1
HCT-116 = assay: Anticancer activity against human HCT116 cells at 10 uM after 48 hrs by propidium iodide fluorescence assay; assay type: functional; in short: as §2
Proteus vulgaris [4] = assay: Antibacterial activity against Proteus vulgaris MTCC 1771 after 24 hrs; assay type: functional; settings: MTCC 1771, 24 h; in short: as §1
THP-1 [5] = assay: Antiinflammatory activity in human THP1 cells assessed as inhibition of LPS-induced TNFalpha release at 10 uM after 24 hrs by ELISA; assay type: functional; settings: THP-1, 24 h
In short: (§3)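 THP-1 cells grown in RPMI 1640 with 10% FBS, penicillin and streptomycin, then PMA-differentiated. Compounds in 0.5% DMSO preincubated 30 min at 37 °C before LPS (E. coli 0127:B8) stimulation. TNF-α and IL-6 release measured by kit per the manufacturer (BD Biosciences). Percent inhibition calculated relative to control. Dexamethasone 1 µM as reference.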

Klebsiella pneumoniae [6] = assay: Antibacterial activity against Klebsiella pneumoniae NCIM 2957 after 24 hrs; assay type: functional; settings: NCIM 2957, 24 h; in short: as §1
Proteus vulgaris [7] = assay: Antibacterial activity against Proteus vulgaris MTCC 1771 at 50 ug/ml after 24 hrs agar diffusion method; assay type: functional; settings: MTCC 1771, 24 h, read-out: IZ; in short: as §1
Bacillus subtilis [8] = assay: Antibacterial activity against Bacillus subtilis MTCC 1789 at 50 ug/ml after 24 hrs agar diffusion method; assay type: functional; settings: MTCC 1789, 24 h, read-out: IZ; in short: as §1
Staphylococcus aureus [9] = assay: Antibacterial activity against Staphylococcus aureus MTCC 96 after 24 hrs; assay type: functional; settings: MTCC 96, 24 h; in short: as §1
Trichoderma viride = assay: Antifungal activity against Trichoderma viride MTCC 167 at 100 ug/ml after 48 hrs agar diffusion method; assay type: functional; settings: for zone of inhibition at 100 µg/mL: MTCC 167, 48 h, read-out: IZ
In short: (§4)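 Fungal spore suspensions in sterile distilled water adjusted to 10⁶ cfu/mL; 0.1 mL spread on Sabouraud dextrose agar. Wells of 6 mm filled with 0.1 mL compound dilution in DMSO. DMSO (1%) control; nystatin (30 µg/mL) reference. Duplicate plates incubated at 28 °C for 48 h. Activity read as inhibition zone diameter in mm.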

Bacillus subtilis [10] = assay: Antibacterial activity against Bacillus subtilis MTCC 1789 after 24 hrs; assay type: functional; settings: MTCC 1789, 24 h; in short: as §1
NCI-H460 = assay: Anticancer activity against human H460 cells at 10 uM after 48 hrs by propidium iodide fluorescence assay; assay type: functional; in short: as §2
PANC-1 = assay: Anticancer activity against human PANC1 cells at 10 uM after 48 hrs by propidium iodide fluorescence assay; assay type: functional; in short: as §2
ACHN = assay: Anticancer activity against human ACHN cells at 10 uM after 48 hrs by propidium iodide fluorescence assay; assay type: functional; in short: as §2
Klebsiella pneumoniae [11] = assay: Antibacterial activity against Klebsiella pneumoniae NCIM 2957 at 50 ug/ml after 24 hrs agar diffusion method; assay type: functional; settings: NCIM 2957, 24 h, read-out: IZ; in short: as §1
THP-1 [12] = assay: Antiinflammatory activity in human THP1 cells assessed as inhibition of LPS-induced IL6 release at 10 uM after 24 hrs by ELISA; assay type: functional; settings: THP-1, 24 h; in short: as §3
Aspergillus flavus = assay: Antifungal activity against Aspergillus flavus MTCC 2501 at 100 ug/ml after 48 hrs agar diffusion method; assay type: functional; settings: for zone of inhibition at 100 µg/mL: MTCC 2501, 48 h, read-out: IZ; in short: as §4
Escherichia coli [13] = assay: Antibacterial activity against Escherichia coli MTCC 1650 at 50 ug/ml after 24 hrs agar diffusion method; assay type: functional; settings: MTCC 1650, 24 h, read-out: IZ; in short: as §1
Penicillium chrysogenum = assay: Antifungal activity against Penicillium chrysogenum MTCC 1996 at 100 ug/ml after 48 hrs agar diffusion method; assay type: functional; settings: for zone of inhibition at 100 µg/mL: MTCC 1996, 48 h, read-out: IZ; in short: as §4
Aspergillus niger = assay: Antifungal activity against Aspergillus niger MTCC 1781 at 100 ug/ml after 48 hrs agar diffusion method; assay type: functional; settings: for zone of inhibition at 100 µg/mL: MTCC 1781, 48 h, read-out: IZ; in short: as §4
Candida albicans = assay: Antifungal activity against Candida albicans MTCC 227 at 100 ug/ml after 48 hrs agar diffusion method; assay type: functional; settings: MTCC 227, 48 h, read-out: IZ; in short: as §4

Compound	MIC (Escherichia coli [1]) [µg/mL]	Activity (Calu-1) [%]	Activity (THP-1 [2]) [%]	zone of inhibition at 50 µg/mL (Staphylococcus aureus [3]) [mm]	Activity (HCT-116) [%]	MIC (Proteus vulgaris [4]) [µg/mL]	inhibition at 10 µM (THP-1 [5]) [%]	MIC (Klebsiella pneumoniae [6]) [µg/mL]	zone of inhibition at 50 µg/mL (Proteus vulgaris [7]) [mm]	zone of inhibition at 50 µg/mL (Bacillus subtilis [8]) [mm]	MIC (Staphylococcus aureus [9]) [µg/mL]	zone of inhibition at 100 µg/mL (Trichoderma viride) [mm]	MIC (Bacillus subtilis [10]) [µg/mL]	Activity (NCI-H460) [%]	Activity (PANC-1) [%]	Activity (ACHN) [%]	zone of inhibition at 50 µg/mL (Klebsiella pneumoniae [11]) [mm]	inhibition at 10 µM (THP-1 [12]) [%]	zone of inhibition at 100 µg/mL (Aspergillus flavus) [mm]	zone of inhibition at 50 µg/mL (Escherichia coli [13]) [mm]	also measured
COc1ccc(C(=O)/C=C/C=C(\Cl)c2cccc(Cl)c2)cc1	50 (≈ 150 µM)	20	35	13	31	50 (≈ 150 µM)	1	50 (≈ 150 µM)	15	15	50 (≈ 150 µM)	11	50 (≈ 150 µM)	26	18	22	17	3	8	10	–
NYSTATIN	–	–	–	–	–	–	–	–	–	–	–	–	–	–	–	–	–	–	–	–	inhibition zone (IZ) (Penicillium chrysogenum): 14 mm; inhibition zone (IZ) (Trichoderma viride): 12 mm; inhibition zone (IZ) (Aspergillus flavus): 16 mm; inhibition zone (IZ) (Aspergillus niger): 13 mm
CN(C)[C@@H]1C(O)=C(C(N)=O)C(=O)[C@@]2(O)C(O)=C3C(=O)c4c(O)cccc4[C@@](C)(O)[C@H]3C[C@@H]12 [TETRACYCLINE]	–	–	–	18	–	–	–	–	16	18	–	–	–	–	–	–	20	–	–	15	–
COc1ccc(C(=O)/C=C/C=C(\Cl)c2ccc(Br)cc2)cc1	50 (≈ 132 µM)	29	30	12	20	50 (≈ 132 µM)	66	50 (≈ 132 µM)	–	–	50 (≈ 132 µM)	8	50 (≈ 132 µM)	20	25	39	11	97	8	–	zone of inhibition at 100 µg/mL (Penicillium chrysogenum): 12 mm
COc1ccc(C(=O)/C=C/C=C(\Cl)c2ccc(F)cc2)c(OC)c1	50 (≈ 144 µM)	36	0	–	14	50 (≈ 144 µM)	0	50 (≈ 144 µM)	16	10	50 (≈ 144 µM)	–	50 (≈ 144 µM)	26	23	30	–	44	10	11	–
COc1ccc(C(=O)/C=C/C=C(\Cl)c2ccc(Cl)cc2)c(OC)c1	50 (≈ 138 µM)	32	0	13	26	50 (≈ 138 µM)	0	50 (≈ 138 µM)	18	14	50 (≈ 138 µM)	12	50 (≈ 138 µM)	21	32	37	15	43	12	10	zone of inhibition at 100 µg/mL (Penicillium chrysogenum): 14 mm; zone of inhibition at 100 µg/mL (Aspergillus niger): 14 mm
COc1ccc(C(=O)/C=C/C=C(\Cl)c2ccc(OC)cc2OC)c(OC)c1	50 (≈ 129 µM)	24	0	–	29	50 (≈ 129 µM)	0	50 (≈ 129 µM)	13	–	50 (≈ 129 µM)	–	50 (≈ 129 µM)	18	23	26	–	27	–	–	zone of inhibition at 100 µg/mL (Aspergillus niger): 13 mm
COc1ccc(C(=O)/C=C/C=C(\Cl)c2ccc(Cl)cc2)cc1	50 (≈ 150 µM)	32	28	–	29	50 (≈ 150 µM)	67	50 (≈ 150 µM)	–	–	50 (≈ 150 µM)	12	50 (≈ 150 µM)	33	30	35	10	95	12	–	zone of inhibition at 100 µg/mL (Penicillium chrysogenum): 12 mm; zone of inhibition at 100 µg/mL (Candida albicans): 10 mm; zone of inhibition at 100 µg/mL (Aspergillus niger): 13 mm
COc1ccc(C(=O)/C=C/C=C(\Cl)c2ccc(OC)cc2OC)cc1	50 (≈ 139 µM)	7	35	–	0	50 (≈ 139 µM)	0	50 (≈ 139 µM)	–	12	50 (≈ 139 µM)	12	50 (≈ 139 µM)	15	7	33	–	40	10	10	zone of inhibition at 100 µg/mL (Aspergillus niger): 11 mm
